The test system of one data set is AZ-521 cell line. The data set can be described thus: Cytotoxicity against human AZ-521 cells assessed as reduction in cell viability after 48 hrs by MTT assay. The class given is functional, cell-based. To be noted: AZ-521, 48 h. The procedure, abridged: (§1)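 Cells exposed to compounds from 1 × 10−4 to 1 × 10−6 M for 48 h. Viability read by MTT. IC50 derived from five concentrations, each run in triplicate.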

A short description of data set [1]: Cytotoxicity against non-stimulated mouse B16F10 cells assessed as cell viability at 100 uM relative to control. The data set is classed as cell-based, B16-F10. Conditions: read-out: Activity. The procedure, abridged: (§2)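 B16 melanoma cells tested for viability at 10 or 100 μM. Absorbance read at 570 nm (test) minus 630 nm (reference). Expressed as % of DMSO control (DMSO 2 μL·mL−1). Mean ± SD, n = 3.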

Data set [2] deals with HL-60. The data set can be described thus: Induction of apoptosis in human HL60 cells assessed as increase in cleaved caspase-8 expression at 3 uM after 24 to 48 hrs by Western blot analysis. The class given is functional, cell-based. The procedure, abridged: (§3)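 HL60 cells treated with 3.0 μM for 24 and 48 h, then lysed in RIPA buffer. Total protein cleared by centrifugation and quantified by BCA. Procaspase and cleaved caspase-3, -8 and -9 levels assessed by Western blot.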

The next data set concerns WI-38. The data set can be described thus: Cytotoxicity against human WI38 cells assessed as reduction in cell viability after 48 hrs by MTT assay. The data set is classed as cell-based. To be noted: WI-38, 48 h. The procedure, abridged:
as §1

Data set [3] deals with B16-F10. The experiment in a line: Inhibition of alpha-MSH-stimulated melanogenesis in mouse B16F10 cells assessed as melanin content at 100 uM measured after 48 hrs relative to control. Set-up: scale not given: the % may be the effect or the level left. The class given is functional. The procedure, abridged: (§4)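 B16F10 cells treated with test sample plus 0.10 μM α-MSH for 48 h. Melanin solubilized in 2 N NaOH–10% DMSO and read at 405 nm. Expressed as % of DMSO-treated cells (DMSO 2 μL·mL−1). Mean ± SD, n = 3.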

Data set [4] deals with HL-60. The experiment in a line: Induction of apoptosis in human HL60 cells assessed as increase in cleaved caspase-3 expression at 3 uM after 24 to 48 hrs by Western blot analysis. The class given is functional, cell-based. The procedure, abridged:
as §3

Data set [5] relates to HL-60. The experiment in a line: Induction of apoptosis in human HL60 cells assessed as late apoptotic cells at 3 uM after 48 hrs by Annexin V-FITC/propidium iodide staining based flow cytometry (reference value: 1.9%). The data set is classed as functional. The procedure, abridged: (§5)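 HL60 cells cultured with 3.0 μM for 0, 24 and 48 h. Cells stained with annexin V-FITC and propidium iodide and analyzed by flow cytometry for early and late apoptotic fractions. Mean of three experiments, compared against an untreated negative control.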

For data set [6], the system named is HL-60. The experiment in a line: Induction of apoptosis in human HL60 cells assessed as chromatin condensation at 1 to 3 uM after 24 hrs by Hoechst 33342 staining based fluorescence microscopic analysis. The class given is functional, cell-based. The procedure, abridged: (§6)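 HL60 cells treated for 24 h, fixed in 4% paraformaldehyde, and nuclei stained with Hoechst 33342. Cell shrinkage, nuclear fragmentation and chromatin condensation scored by fluorescence microscopy.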

Data set [7] has as its system B16-F10. The data set can be described thus: Selectivity index, ratio of compound effect for cytotoxicity against non-stimulated mouse B16F10 cells assessed as cell viability at 100 uM to compound effect for inhibition of alpha-MSH-stimulated melanogenesis in mouse B16F10 cells assessed as melanin content at 100 uM.
Data set [8] relates to HL-60. The experiment in a line: Induction of apoptosis in human HL60 cells assessed as fragmentation of nuclei at 1 to 3 uM after 24 hrs by Hoechst 33342 staining based fluorescence microscopic analysis. The data set is classed as functional, cell-based. The procedure, abridged:
as §6

In data set [9] the test system is HL-60. The experiment in a line: Induction of apoptosis in human HL60 cells assessed as early apoptotic cells at 3 uM after 24 hrs by Annexin V-FITC/propidium iodide staining based flow cytometry (reference value: 2.4%). The data set is classed as functional. The procedure, abridged:
as §5

A short description of data set [10]: Selectivity index, ratio of IC50 for human […] cells to IC50 for human A549 cells. The procedure, abridged: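 Selectivity index equals the IC50 against WI38 normal cells divided by the IC50 against A549 cells.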
For the next data set, the system named is A549. The data set can be described thus: Cytotoxicity against human A549 cells assessed as reduction in cell viability after 48 hrs by MTT assay. The class given is functional, cell-based. Conditions: A549, 48 h. The procedure, abridged:
as §1

Data set [11] has as its system HL-60. The data set can be described thus: Cytotoxicity against human HL60 cells assessed as reduction in cell viability after 48 hrs by MTT assay. To be noted: HL-60, 48 h. The data set is classed as functional, cell-based. The procedure, abridged: as §1
For data set [12], the system named is HL-60. The experiment in a line: Induction of apoptosis in human HL60 cells assessed as cell shrinkage at 0.3 to 3 uM after 24 hrs by Hoechst 33342 staining based fluorescence microscopic analysis. The data set is classed as functional. Conditions: 1 to 3 uM, in the assay text read “1 to 3 uM” for “0.3 to 3 uM”. The procedure, abridged:
as §6

Another data set concerns SK-BR-3. The data set can be described thus: Cytotoxicity against human SKBR3 cells assessed as reduction in cell viability after 48 hrs by MTT assay. The class given is functional, cell-based. Conditions: SK-BR-3, 48 h. The procedure, abridged:
as §1

In data set [13] the test system is B16-F10. The data set can be described thus: Selectivity index, ratio of compound effect for cytotoxicity against non-stimulated mouse B16F10 cells assessed as cell viability at 10 uM to compound effect for inhibition of alpha-MSH-stimulated melanogenesis in mouse B16F10 cells assessed as melanin content at 10 uM.
Data set [14] in a line: Cytotoxicity against non-stimulated mouse B16F10 cells assessed as cell viability at 10 uM relative to control. The class given is cell-based, B16-F10. To be noted: read-out: Activity. The procedure, abridged:
as §2

In data set [15] the test system is HL-60. The experiment in a line: Induction of apoptosis in human HL60 cells assessed as early apoptotic cells at 3 uM after 48 hrs by Annexin V-FITC/propidium iodide staining based flow cytometry (reference value: 0.8%). The class given is functional. The procedure, abridged:
as §5

Data set [16] has as its system B16-F10. The data set can be described thus: Inhibition of alpha-MSH-stimulated melanogenesis in mouse B16F10 cells assessed as melanin content at 10 uM measured after 48 hrs relative to control. The class given is functional. The arrangement: scale not given: the % may be the effect or the level left. The procedure, abridged:
as §4

Data set [17] relates to HL-60. The experiment in a line: Induction of apoptosis in human HL60 cells assessed as increase in cleaved caspase-9 expression at 3 uM after 24 to 48 hrs by Western blot analysis. The class given is functional, cell-based. The procedure, abridged: as §3
Data set [18] concerns HL-60. The experiment in a line: Induction of apoptosis in human HL60 cells assessed as late apoptotic cells at 3 uM after 24 hrs by Annexin V-FITC/propidium iodide staining based flow cytometry (reference value: 3%). The class given is functional. The procedure, abridged: as §5

Calls of active or inactive are those of the source. The rule behind the calls is not given here.

Regarding `C=C[C@@](C)(O)CC/C=C(\C)C(=O)O[C@H]1[C@H](O)[C@@H](O)[C@H](O[C@](C)(C=C)CCCC(C)C(=O)O[C@H]2C[C@]3(C(=O)O[C@@H]4O[C@H](CO)[C@@H](O)[C@H](O)[C@H]4O[C@@H]4O[C@@H](C)[C@H](O[C@@H]5O[C@@H](CO)[C@H](O)[C@H]5O)[C@@H](O[C@@H]5O[C@H](CO)[C@@H](O)[C@H](O)[C@H]5O)[C@H]4O)[C@H](O)C[C@]4(C)C(=CC[C@@H]5[C@@]6(C)CC[C@H](O[C@@H]7O[C@H](CO[C@@H]8OC[C@H](O)[C@H](O)[C@H]8O[C@@H]8OC[C@@H](O)[C@H](O)[C@H]8O)[C@@H](O)[C@H](O)[C@H]7O[C@@H]7O[C@H](CO)[C@@H](O)[C@H](O)[C@H]7O)C(C)(C)[C@@H]6CC[C@]54C)[C@@H]3CC2(C)C)O[C@@H]1C` (some centres not stated), the IC50 in the data set with AZ-521 cell line was found to be 500 nM; in the data set on WI-38, 5100 nM; with A549, 300 nM; in the data set with HL-60 [11] it was 300 nM; with SK-BR-3 it was 1300 nM. The viability at 100 µM in data set [1] was 100%. The outcome with HL-60 [2], with HL-60 [4], in the data set with HL-60 [6], in the data set on HL-60 [8], in the data set on HL-60 [12] and in the data set with HL-60 [17] was Active. Also, the Activity in the data set on B16-F10 [3] came to 50.7%; in the data set on HL-60 [5] it was 42.2%; in the data set on HL-60 [9] it was 19%; in the data set with HL-60 [15] it was 38.2%; in the data set on B16-F10 [16], 80.9%; with HL-60 [18] it was 22.7%. Further, the values for the Ratio in the data set on B16-F10 [7] and with B16-F10 [13] were 0.51 and 0.78, respectively. The “Ratio IC50” value in [10] amounted to 16.9. Further, in data set [14], the viability at 10 µM is 103%.
